Bioassay records (PubChem BioAssay)
This is a sample that favours compounds with a hit; in the whole collection about 9.6% have one here.
MT stabilizer: microtubule stabilizers in HeLa cells, primary screen, imaging, high-content imaging; HeLa tubulin immunostaining HCS, 24 h; share of cells brighter than vehicle mean+2SD; % tubulin-high responders, % at 10 µM; 200,000 tested, 0.83% active; AID 2205, 2009;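 active = plate Z-score above 3 for both tubulin-high and condensed-nucleus cell shares, with cell loss under 80%, at 10 µM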;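 note: anti alpha tubulin signal scored within the nucleus-defined area of each cell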
b-catenin transl: modulators of beta-catenin nuclear translocation, primary screen, imaging, HeLa cells, immunofluorescence, high-content | 190,000 tested, 0.3% active | nuclear translocation activity, % at 5 µM;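 active = nuclear translocation activity above 50% at 5 µM, with a well cell count of 50 or more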;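 note: per-cell ratio of nuclear to cytoplasmic median beta-catenin stain intensity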
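Signal – beta-catenin immunofluorescence imaging with DAPI · Test system – human HeLa cell line · Dosing – 5 µM primary single dose, 0.1% DMSO, 0.02–20 µM confirmation series · Measure – % activation, nuclear-to-cytoplasmic median beta-catenin signal ratio per cell · Incubation – 24 h compound exposure at 37°C, 5% CO2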
BaF3 parental: parental Ba/F3 cell viability inhibition, counter-screen for JAK2V617F inhibitor project, murine pro-B, CellTiter-Glo luminescence. 220,000 tested, 1.1% active. CellTiter-Glo ATP luminescence. inhibition, % at 5.6 µM. AID 1486, 2009;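 active = inhibition above a per-campaign cutoff, the mean inhibition of all tested compounds plus 3 SD, cut at about 27% in these data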
Lmaj promast: Leishmania major promastigote growth inhibition, primary screen; Leishmania major promastigotes, resazurin fluorescence viability; 200,000 tested, 9% active; inhibition, % at 10 µM; in the data active = inhibition above about 50%;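 note: promastigotes grown with compound for 44 hours at 28 °C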
APP 5UTR inh: inhibitors of APP translation via 5'UTR reporter, primary screen, APP 5'UTR luciferase, SH-SY5Y cells | SH-SY5Y APP 5'UTR-luciferase reporter, luminescence | inhibition, % at 2 µM | 190,000 tested, 0.82% active;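 active = inhibition above a set limit, derived from the sample mean plus 3 SD, cut at about 45% in these data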
Ba/F3 V617F tox: reduced viability of JAK2V617F-dependent Ba/F3 cells, primary screen, JAK2V617F inhibitor project, cell-based, Ba/F3 EpoR-JAK2V617F, luminescence | AID 1446, 2008 | 220,000 tested, 1.1% active | inhibition, % at 5.6 µM | ATP luminescence;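 active = inhibition above the campaign mean plus 3 SD over all tested compounds, cut at about 24% in these data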;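 note: cytokine-independent growth of Ba/F3 cells driven by EpoR plus mutant JAK2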
Each line names hits and unclear results; the compound was inactive in the other large screens.

COC(=O)c1ccc(COc2ccccc2/C=C(\C#N)C(=O)Nc2c(C)cccc2C)cc1	Lmaj promast 98 (no result: b-catenin transl)
COc1cc(S(=O)(=O)N2CCOCC2)ccc1NC(=O)COC(=O)CC12CC3CC(CC(C3)C1)C2	Lmaj promast 99.8 (no result: APP 5UTR inh)
OCCC1CN(C/C(Cl)=C/c2ccccc2)CCN1C1CCCC1 (centres undefined)	Lmaj promast 89
CCc1cccc(NC(=O)NC(=O)Cn2nnc(C(=O)OC)c2C(=O)OC)c1	none
CCC(Sc1nc2cc3c(cc2c(=O)n1Cc1ccco1)OCO3)C(=O)Nc1cccc(OC)c1 (centres undefined)	Lmaj promast 96
CC(NC(=O)CN(C)S(=O)(=O)c1cnc[nH]1)c1ccccc1 (centres undefined)	none
CCOc1c(Cl)cc(C(=O)Nc2cccc(C(=O)O)c2)cc1Cl	none
COc1cccc(C2CC(c3cccs3)=NN2C(=O)CSc2nc3c(cnn3-c3ccc(F)cc3)c(=O)[nH]2)c1OC (centres undefined)	APP 5UTR inh 55
Cc1cccc(N(CC(=O)N/N=C/c2ccccc2C(=O)O)S(C)(=O)=O)c1C	none (no result: MT stabilizer, Lmaj promast, APP 5UTR inh)
CCOC(=O)c1ccc(NNC(=O)CC)c([N+](=O)[O-])c1	none
O=C(C1CCCN(S(=O)(=O)Cc2ccccc2)C1)N1CCc2ccccc21 (centres undefined)	Lmaj promast 73
CCN(CC)c1ccc(C(=O)NC(=S)Nc2cc(S(=O)(=O)N3CCOCC3)ccc2-n2cncn2)cc1	Lmaj promast 68.2 (no result: b-catenin transl)
O=C1/C(=C\c2ccc(O)c(O)c2)N=C2CCCCCN12	none (no result: MT stabilizer, Lmaj promast, APP 5UTR inh)
O=C(NCc1ccc2c(c1)OCO2)C1CCCN1C(=O)Nc1ccc(F)cc1 (centres undefined)	Lmaj promast 91.7
Cc1ccccc1CN(CC(=O)Nc1cccc([N+](=O)[O-])c1)S(=O)(=O)c1ccc(Cl)cc1	Lmaj promast 99.6
COC(=O)c1ccc(Oc2nc(NC(C)(C)C)nc(N3CCOCC3)n2)cc1	none
Cc1ccccc1OCC(=O)N1CCCc2ccccc21	Lmaj promast 53
CCC(=O)c1ccccc1OCCN1CCN(CC)CC1	none
CC1CCCCC1NC(=S)NC(=O)c1cccs1 (centres undefined)	none (no result: MT stabilizer, Lmaj promast, APP 5UTR inh)
CCN(CC)C(=O)C1CCN(Cc2ccc(Br)cc2)CC1	Lmaj promast 92.0
O=C(CN1C(=O)/C(=C2\SC(=S)N(C3CCS(=O)(=O)C3)C2=O)c2ccccc21)Nc1ccccc1 (centres undefined)	Lmaj promast 91.3
Cc1ccc(-c2nc(NC(=O)c3nn(C)cc3[N+](=O)[O-])sc2C)cc1	BaF3 parental 81, APP 5UTR inh 95, Ba/F3 V617F tox 77
O=C(CN1CCC(n2nnc3cc(F)ccc32)CC1)NCc1ccco1	none
O=C(NC(Cc1ccccc1)C(=O)NC(Cc1ccccc1)C(=O)O)c1ccccc1 (centres undefined)	Lmaj promast 57
O=c1c(Cl)c(N2CCC3(CC2)OCCO3)cnn1C12CC3CC(CC(C3)C1)C2	none (no result: MT stabilizer, Lmaj promast, APP 5UTR inh)
COc1ccc(-c2csc(N(Cc3ccco3)C(=O)c3cccs3)n2)cc1	none (no result: MT stabilizer, Lmaj promast, APP 5UTR inh)
Cc1ccc(S(=O)(=O)Nc2ccc3c(c2)OCCO3)cc1	none
O=S(=O)(CC(CN1CCCCC1)N1CCCCC1)c1ccccc1 (centres undefined)	Lmaj promast 98
O=C(NC1CCCCC1)C(c1ccncc1)N(Cc1ccccc1)C(=O)c1ccc(-c2ccccc2)[nH]1 (centres undefined)	Lmaj promast 98.8
Cc1nc(-c2ccc(S(=O)(=O)Oc3ccc(Cl)cc3Cl)s2)cs1	none (no result: MT stabilizer, Lmaj promast, APP 5UTR inh)
COCCn1c(C)cc(/C=C2/NC(=O)N(c3ccc(Cl)cc3)C2=O)c1C	none
O=c1c2ccccc2n(Cc2cccc(F)c2)c(=O)n1C1CCCC1	Lmaj promast 64
Clc1ccccc1CN1CCC(Cc2ccccc2)CC1	none
FC(F)(F)COc1nc(N/N=C/c2cccnc2)nc(N2CCCCC2c2ccccn2)n1 (centres undefined)	Lmaj promast 51.5
COC(CNC(=O)CCc1c(C)nc2c(-c3ccc(F)cc3)c(C)nn2c1C)OC	APP 5UTR inh 55.0
Cc1ccc(OCc2ccc(C(=O)Nc3c(C)nn(Cc4c(F)c(F)c(F)c(F)c4F)c3C)o2)c([N+](=O)[O-])c1	Lmaj promast 92
Cn1ccc(C(=O)NC(=S)N2CCSCC2)n1	none (no result: MT stabilizer, Lmaj promast, APP 5UTR inh)
CC(=O)N=c1sc2c3ccccc3ccc2n1C	Lmaj promast 63
COC(=O)c1ccc(CN2CCN(CCc3ccccc3)C(CCO)C2)cc1 (centres undefined)	Lmaj promast 91.3
CC1CCN(C(=O)c2cc3ccccc3c(=O)o2)CC1	none
COc1ccc(S(=O)(=O)Nc2ccccc2C(F)(F)F)cc1	none
CCSc1n[nH]c(=S)s1	none
CS(=O)(=O)c1ccc(Sc2nc3ccccc3s2)c([N+](=O)[O-])c1	BaF3 parental 45, Lmaj promast 80, Ba/F3 V617F tox 66
CC1(C)CC(=O)c2c(O)cc(OCc3ccc(Br)cc3)cc2O1	Lmaj promast 68.5 (no result: b-catenin transl)
CN1CCN(Cc2nc(Cc3ccccc3)no2)CC1c1ccccc1 (centres undefined)	none
Cn1c(CNc2nc3ccccc3n2C)nc2ccccc21	Lmaj promast 50
COc1ccc(NS(=O)(=O)c2cccc(NC(=O)c3ccc(S(=O)(=O)N4CCCCCC4)cc3)c2)cc1	MT stabilizer 18.2, BaF3 parental 43.9, Lmaj promast 97.1, Ba/F3 V617F tox 41.9
OCC#CCSc1nnc(-c2ccccc2Br)o1	none (no result: b-catenin transl)
COCCNC(=O)c1ccccc1NC(=O)c1cccc([N+](=O)[O-])c1C	none
CCOC(=O)c1ccc(N2C(=O)CC(N3CCN(Cc4ccccc4)CC3)C2=O)cc1 (centres undefined)	none
O=C(CS(=O)(=O)c1ccccc1)c1ccc2c(c1)OCCO2	none (no result: b-catenin transl)
Brc1ccc(-c2nnc3ccc(Nc4ccccc4)nn23)cc1	none
NS(=O)(=O)c1ccc(N2N=C(c3ccccc3)CC2c2ccccc2)cc1 (centres undefined)	none
O=c1[nH]c(CSc2nc3ccccc3[nH]2)nc2c1cnn2-c1ccccc1	Lmaj promast 69
COC(=O)c1cc(Br)ccc1-c1ccc(/C=N/n2nnnc2N)o1	none (no result: b-catenin transl)
CCOC(=O)C1CCCN(C(=O)c2cnn3c(C(F)(F)F)cc(-c4ccccc4)nc23)C1 (centres undefined)	Lmaj promast 51.9
c1ccc(C(c2nnnn2Cc2ccco2)N2CCN(C3CCCC3)CC2)cc1 (centres undefined)	none
COc1ccc(-n2nc([N+](=O)[O-])c(=NCCc3cccc(C)c3)n2O)cc1	Lmaj promast 81
FC(F)(F)c1cccc(NC(=S)NCC(c2cccnc2)N2CCOCC2)c1 (centres undefined)	Lmaj promast 61.1
CCOC(=O)C1(CCc2ccccc2)CCN(Cc2cnc(N(C)C)s2)CC1	none
O=C(COc1ccc([N+](=O)[O-])cc1)NCc1ccncc1	none
Cn1ncc([N+](=O)[O-])c1C(=O)Nc1ccc(-c2nc3ccccc3o2)cc1	none
